Measured values published in ChEMBL document CHEMBL4431374, “Synthesis and Antitubercular Activity of New Benzo[b]thiophenes” (ACS Med Chem Lett, 2016).
Values after ≈ are worked out from the molar mass of the structure shown. Active and inactive are the calls of the source. The calls are words filed in the database; no cut-off is given here.

Legend:
Type in all cases: functional
[1] = tested on: Mycobacterium tuberculosis; experiment: Antitubercular activity against drug resistant active Mycobacterium tuberculosis H37Ra ATCC 25177 after 8 days by XTT reduction menadione assay; conditions: H37Ra ATCC 25177, 192 h
In short: (§1)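 H37Ra was tested by microdilution in 96-well plates, at 30–0.001 μg/mL in one-third dilutions. Each plate carried a rifampicin and isoniazid dilution series as positive controls. Growth was scored by XTT reduction menadione assay (XRMA) and cross-checked by a final absorbance reading at 600 nm.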

[2] = tested on: Mycobacterium tuberculosis; experiment: Antitubercular activity against drug resistant dormant Mycobacterium tuberculosis H37Ra ATCC 25177 after 12 days by XTT reduction menadione assay; conditions: H37Ra ATCC 25177, 288 h; in short: as §1
[3] = tested on: Mycobacterium tuberculosis variant bovis BCG; experiment: Antitubercular activity against dormant Mycobacterium bovis BCG ATCC 35734 after 12 days by nitrate reductase assay; conditions: for MIC90: ATCC 35734, 288 h
[4] = tested on: Mycobacterium tuberculosis variant bovis BCG; experiment: Antitubercular activity against active Mycobacterium bovis BCG ATCC 35734 after 8 days by nitrate reductase assay; conditions: for MIC90: ATCC 35734, 192 h
[5] = tested on: Mycobacterium tuberculosis variant bovis BCG; experiment: Antitubercular activity against drug resistant dormant Mycobacterium bovis BCG ATCC 35734 at 3 to 30 ug/ml after 12 days by nitrate reductase assay

SMILES | MIC90 [1] [µg/mL] | MIC90 [2] [µg/mL] | MIC90 [3] [µg/mL] | MIC90 [4] [µg/mL] | Activity [5] [%] | Activity [3] | Activity [4]
Cc1ccc(C(=O)CC(=O)c2cc3ccccc3s2)c(O)c1 | 8.97 (≈ 28.9 µM) | 9.42 (≈ 30.4 µM) | 1.61 (≈ 5.19 µM) | 1.68 (≈ 5.41 µM) | >97 | – | –
Oc1ccccc1-c1cc(-c2cc3ccccc3s2)[nH]n1 | – | – | – | – | >97 | – | –
CO[C@H]1/C=C/O[C@@]2(C)Oc3c(C)c(O)c4c(O)c(c(/C=N/N5CCN(C)CC5)c(O)c4c3C2=O)NC(=O)/C(C)=C\C=C\[C@H](C)[C@H](O)[C@@H](C)[C@@H](O)[C@@H](C)[C@H](OC(C)=O)[C@@H]1C [RIFAMPIN] | > 10 | > 10 | 0.0042 (≈ 0.0051 µM) | 0.004 (≈ 0.00486 µM) | – | – | –
O=C(CC(=O)c1ccccc1O)c1cc2ccccc2s1 | 12.4 (≈ 41.9 µM) | 2.87 (≈ 9.68 µM) | 1.36 (≈ 4.59 µM) | 2.34 (≈ 7.9 µM) | >97 | – | –
O=C(CC(=O)c1cc(Br)ccc1O)c1cc2ccccc2s1 | 8.04 (≈ 21.4 µM) | 7.11 (≈ 18.9 µM) | 1.77 (≈ 4.72 µM) | 1.16 (≈ 3.09 µM) | >97 | – | –
Oc1ccc(Cl)cc1-c1cc(-c2cc3ccccc3s2)[nH]n1 | – | – | – | – | >97 | – | –
NNC(=O)c1ccncc1 [ISONIAZID] | > 10 | > 10 | 0.0078 (≈ 0.0569 µM) | 0.075 (≈ 0.547 µM) | – | – | –
Cc1cc(O)c(C(=O)CC(=O)c2cc3ccccc3s2)cc1Cl | – | – | 0.9 (≈ 2.61 µM) | 0.56 to 1.9 (≈ 1.62 to 5.51 µM) | >97 | – | –
O=C(CC(=O)c1cc(Cl)cc(Cl)c1O)c1cc2ccccc2s1 | – | – | – | – | – | Active | Active
Cc1ccc(O)c(C(=O)CC(=O)c2cc3ccccc3s2)c1 | – | – | 0.71 (≈ 2.29 µM) | – | – | – | –
O=C(CC(=O)c1cc(Cl)ccc1O)c1cc2ccccc2s1 | 5.3 (≈ 16 µM) | 2.73 (≈ 8.25 µM) | 2.7 (≈ 8.16 µM) | 2.22 (≈ 6.71 µM) | >97 | – | –
Cc1cc2oc(-c3cc4ccccc4s3)cc(=O)c2cc1Cl | 9.58 (≈ 29.3 µM) | 9.1 (≈ 27.8 µM) | 0.6 (≈ 1.84 µM) | 0.56 (≈ 1.71 µM) | – | – | –
Cc1ccc2oc(-c3cc4ccccc4s3)cc(=O)c2c1 | 22.9 (≈ 78.2 µM) | 7.22 (≈ 24.7 µM) | 0.61 (≈ 2.09 µM) | 0.62 (≈ 2.12 µM) | – | – | –
Cc1ccc(O)c(-c2cc(-c3cc4ccccc4s3)[nH]n2)c1 | – | – | – | – | >97 | – | –
